Rows were chosen to be rich in hits. Some 1.2% of all compounds tested hit in one or more screens of this group.
CRFBP-R2 block = CRF-BP/CRF-R2 complex antagonism; HEK293 CRF-R2/CRF-BP, CRF-induced calcium fluorescence; inhibition, % at 11.8 µM; 0.59% of 350,000 active; AID 588475;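 active = inhibition of the ligand-induced calcium signal above about 50% at the single tested concentration, limit read from the data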
TRPN1 ag = activates the zebrafish TRPN1 channel; 0.18% of 220,000 active; HEK293 zebrafish TRPN1-YFP, Fluo-8 calcium fluorescence; 100% = response to 87 µM carbachol; activation, % at 3 µM;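 active = activation above its plate's cutoff, the mean activation of test wells on that plate plus 3 SD, cut at about 19% in these data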;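 note: 0% = DMSO alone and 100% = 87 µM carbachol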
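Material: zebrafish TRPN1-YFP in HEK293 cells. Doses: one dose of 3 µM, 0.3% DMSO. Incubation: dye 1 h 37 °C plus 30 min RT. Measured by: intracellular calcium fluorescence with Fluo-8.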
CRFBP-R2 agonist = CRF-BP/CRF-R2 complex agonism | HEK293 CRF-R2/CRF-BP, calcium dye fluorescence (FLIPR); percent of saturating CRF peptide response | activation, % at 13.2 µM | 0.46% of 350,000 active;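 active = activation of at least 50%, plus an integration ratio under a set limit after plate pattern correction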;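 note: plate controls were neutral control wells without compound for no effect and CRF at EC100 for full effect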
TRPML3 ag = activates the human TRPML3 channel; HEK293 TRPML3-YFP, Fluo-8 calcium fluorescence; 100% = the carbachol control signal; Q8TDD5; activation, % at 3 µM; 0.29% of 220,000 active;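 active = activation above its plate's cutoff, the mean activation of the plate's test wells plus 3 SD, cut at about 12% in these data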;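 note: 0% = DMSO only wells and 100% = carbachol wells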
Target sequence (Q8TDD5 whole entry, looked up): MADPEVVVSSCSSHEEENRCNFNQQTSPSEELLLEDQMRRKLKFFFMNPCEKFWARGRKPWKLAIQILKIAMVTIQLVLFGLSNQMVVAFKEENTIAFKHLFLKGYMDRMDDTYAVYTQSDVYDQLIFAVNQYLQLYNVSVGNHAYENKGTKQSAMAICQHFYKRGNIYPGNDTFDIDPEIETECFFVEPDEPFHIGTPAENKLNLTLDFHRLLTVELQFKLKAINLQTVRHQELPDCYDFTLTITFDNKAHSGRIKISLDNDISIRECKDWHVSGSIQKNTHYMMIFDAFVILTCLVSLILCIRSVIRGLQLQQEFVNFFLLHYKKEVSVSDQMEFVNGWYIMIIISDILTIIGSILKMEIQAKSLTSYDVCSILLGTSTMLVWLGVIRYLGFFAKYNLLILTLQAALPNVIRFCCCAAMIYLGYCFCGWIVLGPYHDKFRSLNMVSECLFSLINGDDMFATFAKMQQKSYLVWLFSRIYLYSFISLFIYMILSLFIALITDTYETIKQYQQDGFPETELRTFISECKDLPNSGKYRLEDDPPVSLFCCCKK
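Test system – HEK293 line with stable expression of human TRPML3-YFP channel · Control set – carbachol 87 µM final as high control (100%), DMSO as low control (0%) · Signal – Fluo-8 calcium dye fluorescence, ex 470-495, em 515-575 nm · Incubation – 1-h 37 °C dye load, 5-s basal, 120-s post-compound reads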
Starred values were filed as active, the others as inactive; · = no result shown.

SMILES	CRFBP-R2 block	TRPN1 ag	CRFBP-R2 agonist	TRPML3 ag
O=C1CCC/C(=N/NC(=O)c2sc3ccccc3c2Cl)C1	-57	10	53*	6
Cc1ccccc1C(=O)NC(=S)Nc1ccc(Oc2ccc(Cl)cc2)cc1	4	1	6	0
CCCCC1(C)OC(=O)C(=Cc2ccc(-c3ccc(Cl)c(C(=O)O)c3)o2)C(=O)O1 (stereo not given)	61*	-1	4	-1
CC(=O)c1ccc(NS(=O)(=O)c2cc3c(cc2C)N(C(C)=O)CCO3)cc1	-3	·	0	·
O=C(/C=C/c1cn(CC(O)CN2CCCCCC2)c2ccccc12)c1cccs1 (stereo not given)	-127	2	65*	2
COc1ccc(SCC(=O)Nc2ccccc2Cl)cc1	80*	-3	0	0
CC(C(=O)Nc1cccnc1)c1ccc([N+](=O)[O-])cc1 (stereo not given)	12	2	1	2
O=C(NCCCN1CCOCC1)c1ccc2nc(Cc3cccc(Cl)c3)oc2c1	-10	·	0	·
Cc1c(C(=O)NCCc2ccccc2)oc2ccccc12	50	·	-1	·
Cc1ccc(S(=O)(=O)n2nc(OC(=O)c3ccccc3C)cc2N)cc1	-15	·	1	·
C/C(=N\Nc1ccc([N+](=O)[O-])cc1)c1cc2ccccc2o1	-59	2	53*	2
COc1ccc(-c2csc(NC(=O)CN3C(=O)C4CC=CCC4C3=O)n2)cc1OC (stereo not given)	57*	·	2	·
CCN(CC)c1ccc(C(=C2C=CC(=[N+](CC)CC)C=C2)c2ccccc2)cc1	-9	·	91*	·
O=C(NC(Nc1ncc(S(=O)(=O)c2ccc([N+](=O)[O-])cc2)s1)(C(F)(F)F)C(F)(F)F)c1ccc(Cl)cc1	62*	15	34	1
CC12CCC(=O)N1C(C(=O)NNC(=O)c1ccccc1F)CS2 (stereo not given)	-2	·	4	·
O=C(NC1CC2CCC(C1)N2Cc1nnnn1Cc1ccco1)NC12CC3CC(CC(C3)C1)C2 (stereo not given)	-6	0	1	1
CCN1CCN(CCNC(=O)c2cn(Cc3ccccc3F)nn2)CC1	-1	28*	-2	0
Cc1nc2ccccc2n1CC(O)COC1CCCCC1 (stereo not given)	53*	3	-2	1
CC(C(=O)Nc1ccc(N2CCOCC2)cc1)N1C(=O)c2ccccc2C1=O (stereo not given)	0	-1	1	1
COc1ccc(NC(=O)C(c2cc3c(cc2[N+](=O)[O-])OCO3)N(C)c2ccccc2)cc1 (stereo not given)	-241	-2	90*	-1
CC(Sc1nc(-c2ccccc2)cc(C(F)(F)F)n1)C(=O)NCCN1CCOCC1 (stereo not given)	7	-1	1	0
COc1ccc(/C=C2/SC(=O)N(NS(=O)(=O)c3ccccc3)C2=S)cc1OC	52*	-1	0	1
CCOC(=O)c1ccc(NC(=O)c2cccc3c2C(=O)N(CC2CCCO2)C3)cc1 (stereo not given)	60*	·	82*	·
O=C1C(Cl)=C(Nc2ccc(O)cc2)C(=O)c2ccccc21	86*	-4	-4	-2
COC(=O)c1sc(NC(=O)c2ccc(Cn3cc(Cl)cn3)o2)c(C#N)c1C	13	9	-2	2
SMILES	CRFBP-R2 block	TRPN1 ag	CRFBP-R2 agonist	TRPML3 ag
O=C(c1ccco1)N1CCN(C(=O)C2CCN(S(=O)(=O)c3cccc4nsnc34)CC2)CC1	-5	-1	-1	1
Cc1nnc(NC(=O)C2CCCN(c3ncccn3)C2)s1 (stereo not given)	56*	-1	0	-1
COc1ccc2c(C)cc(SCC(=O)Nc3ccc(Cl)cn3)nc2c1	-24	0	0	1
CCCCN1/C(=C/c2ccc3ccccc3[n+]2CC)Sc2ccccc21	-138	52*	128*	21*
Cc1ccc(S(=O)(=O)c2c(N)n(Cc3ccco3)c3nc4ccccc4nc23)cc1C	-39	1	48	1
CC(NC(=O)c1ccccc1Cl)C(=O)O (stereo not given)	1	0	0	0
Cc1cc(C)n(C(=O)CCNC(=O)c2ccccc2Br)n1	18	0	0	1
COc1ccc([N+](=O)[O-])cc1NC(=O)CSCc1ccc(Br)cc1	-4	-1	0	-1
O=c1ccc2c(-c3ccccc3)c3ccc(O)cc3oc-2c1	-124	·	178*	·
CC(=O)c1cccc(NC(=O)Cn2nc(-c3ccc(Cl)cc3)ccc2=O)c1	8	-1	2	0
COc1ccccc1NC(=O)CCc1nnc2ccc(N3CCCCC3)nn12	6	·	-1	·
COc1ccc(CNC(=O)OCCN2CCN(S(=O)(=O)c3ccc(C)cc3)CCC2=O)cc1	-1	1	-2	0
CCCn1c(=O)c(C(=O)NNC(=O)c2ccc(Cl)cc2Cl)c(O)c2ccccc21	-36	·	70*	·
Cc1ccccc1-c1cc(=O)c2c(O)cccc2o1	15	·	-6	·
O=C(Cc1c(O)c2ccccc2[nH]c1=O)OC1CCCCC1	67*	1	-2	1
Cc1nc2ccccc2n1CCOc1ccc([N+](=O)[O-])cc1	96*	2	-2	0
CCN(CC)S(=O)(=O)c1ccc(N2CCCC2)c(NS(=O)(=O)c2ccc(OC)cc2)c1	-4	-2	2	0

Compound activity deposited in PubChem by several laboratories.
